Measured values as given in ChEMBL document CHEMBL3352597, “Heck products of parthenolide and melampomagnolide-B as anticancer modulators that modify cell cycle progression” (Eur J Med Chem, 2014).
Active and inactive are the calls of the source. The calls are words filed in the database; no cut-off is given here.

Tests used:
Assay type in all cases: functional
[1] = tested on: 786-0; test: Anticancer activity against human 786-0 cells
Method in brief: (§1)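 NCI 60 human cancer cell line panel, multiple-dose testing at five concentrations (10^-4, 10^-5, 10^-6, 10^-7 and 10^-8 M). Dose-response curves plot cytotoxic effect against log10 of drug concentration for each cell line. GI50 is the molar concentration giving 50% growth inhibition; LC50 is the concentration killing 50% of cells.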

[2] = tested on: NCI-H460; test: Anticancer activity against human NCI-H460 cells; method in brief: as §1
[3] = tested on: DU-145; test: Anticancer activity against human DU145 cells after 48 hrs; details: DU-145, 48 h; method in brief: as §1
[4] = tested on: SR; test: Anticancer activity against human SR cells
Method in brief: (§2)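 NCI 60 human tumour cell line screen. A single-concentration pre-screen was run at 10^-5 M. Compounds selected from it were then tested at five concentrations, 10^-4 to 10^-8 M. Dose-response curves plotted cytotoxic effect against log10 of the drug concentration for each cell line. GI50 is the molar concentration giving 50% growth inhibition, and LC50 the concentration killing 50% of cells.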

[5] = tested on: MDA-MB-468; test: Anticancer activity against human MDA-MB-468 cells; method in brief: as §1
[6] = tested on: SW-620; test: Anticancer activity against human SW620 cells; method in brief: as §2
[7] = Anticancer activity against human OVCAR8 cells; method in brief: as §1
[8] = tested on: T47D; test: Anticancer activity against human T47D cells; method in brief: as §2
[9] = tested on: MCF7; test: Anticancer activity against human MCF7 cells; method in brief: as §1
[10] = Anticancer activity against human BT549 cells; method in brief: as §1
[11] = Anticancer activity against human SF539 cells; method in brief: as §1
[12] = tested on: SK-MEL-2; test: Anticancer activity against human SK-MEL-2 cells; method in brief: as §1
[13] = Anticancer activity against human RPMI8226 cells; method in brief: as §1
[14] = tested on: MDA-MB-231; test: Anticancer activity against human MDA-MB-231 cells; method in brief: as §1
[15] = tested on: SK-MEL-5; test: Anticancer activity against human SK-MEL-5 cells; method in brief: as §1
[16] = tested on: A549; test: Anticancer activity against human A549 cells; method in brief: as §1
[17] = tested on: A498; test: Anticancer activity against human A498 cells; method in brief: as §1
[18] = tested on: NCI-H522; test: Anticancer activity against human NCI-H522 cells; method in brief: as §1
[19] = tested on: SF-268; test: Anticancer activity against human SF268 cells; method in brief: as §1
[20] = tested on: HOP-62; test: Anticancer activity against human HOP62 cells; method in brief: as §1
[21] = tested on: HT-29; test: Anticancer activity against human HT-29 cells; method in brief: as §1
[22] = Anticancer activity against human LOXIMVI cells; details: LOX IMVI; method in brief: as §1
[23] = tested on: Malme-3M; test: Anticancer activity against human MALME-3M cells; method in brief: as §1
[24] = tested on: CCRF-CEM; test: Anticancer activity against human CCRF-CEM cells; method in brief: as §1
[25] = tested on: NCI-H226; test: Anticancer activity against human NCI-H226 cells; method in brief: as §1
[26] = Anticancer activity against human UACC62 cells; method in brief: as §2
[27] = Anticancer activity against human NCI-ADR-RES cells; method in brief: as §1
[28] = tested on: ACHN; test: Anticancer activity against human ACHN cells; method in brief: as §1
[29] = tested on: M14; test: Anticancer activity against human M14 cells; method in brief: as §1
[30] = Anticancer activity against human RXF393 cells; method in brief: as §1
[31] = Anticancer activity against human UACC257 cells; method in brief: as §2
[32] = Anticancer activity against human HCT15 cells; method in brief: as §1
[33] = tested on: CAKI-1; test: Anticancer activity against human CAKI-1 cells; method in brief: as §1
[34] = Anticancer activity against human COLO205 cells; method in brief: as §1
[35] = tested on: K562; test: Anticancer activity against human K562 cells; method in brief: as §1
[36] = Anticancer activity against human HCT116 cells; method in brief: as §1
[37] = tested on: IGROV-1; test: Anticancer activity against human IGROV1 cells; method in brief: as §1
[38] = Anticancer activity against human MOLT4 cells; method in brief: as §1
[39] = tested on: SNB-75; test: Anticancer activity against human SNB75 cells; method in brief: as §2
[40] = Anticancer activity against human Hs 578T cells; method in brief: as §1
[41] = tested on: SK-MEL-28; test: Anticancer activity against human SK-MEL-28 cells; method in brief: as §1
[42] = Anticancer activity against human OVCAR5 cells; method in brief: as §1
[43] = Anticancer activity against human PC3 cells; method in brief: as §1
[44] = tested on: U-251; test: Anticancer activity against human U251 cells; method in brief: as §2
[45] = tested on: KM12; test: Anticancer activity against human KM12 cells; method in brief: as §1
[46] = tested on: SN12C; test: Anticancer activity against human SN12C cells; method in brief: as §1
[47] = tested on: MDA-MB-435; test: Anticancer activity against human MDA-MB-435 cells; method in brief: as §1
[48] = Anticancer activity against human UO31 cells; method in brief: as §2
[49] = Anticancer activity against human SKOV3 cells; method in brief: as §1
[50] = tested on: HL-60(TB); test: Anticancer activity against human HL-60(TB) cells; method in brief: as §1
[51] = tested on: TK-10; test: Anticancer activity against human TK10 cells; method in brief: as §2
[52] = Anticancer activity against human OVCAR3 cells; method in brief: as §1
[53] = read-out: LC50 (the source's name)

With `C/C1=C\CC[C@@]2(C)O[C@@H]2[C@H]2OC(=O)/C(=C/c3ccsc3)[C@@H]2CC1` the GI50 [1] was 35.7 µM, the CC50 [1, 53] was > 100 µM and the GI50 [2] was 29.3 µM. The CC50 [2, 53] was > 100 µM, the GI50 [3] was 25.7 µM and the CC50 [3, 53] was > 100 µM. The GI50 [4] was 20.7 µM, the CC50 [4, 53] was > 100 µM and the GI50 [5] was 17.7 µM. For the same molecule, the LC50 (concentration killing 50% of cells) [5] was > 100 µM, the GI50 [6] was 22.9 µM and the CC50 [6, 53] was > 100 µM. For the same molecule, the GI50 ([7]; OVCAR-8) was 26.9 µM, the CC50 ([7]; OVCAR-8, read-out: LC50 (the source's name)) was > 100 µM and the GI50 [8] was 29.5 µM. For the same molecule, the CC50 [8, 53] was > 100 µM, the GI50 [9] was 20 µM and the CC50 [9, 53] was > 100 µM. The GI50 ([10]; BT-549) was 20.1 µM, the CC50 ([10]; BT-549, read-out: LC50 (the source's name)) was 88.2 µM and the GI50 ([11]; SF-539) was 16.1 µM. The CC50 ([11]; SF-539, read-out: LC50 (the source's name)) was 62.2 µM, the GI50 [12] was “inactive” and the LC50 [12] was “inactive”. For the same molecule, the GI50 ([13]; RPMI-8226) was 19.7 µM, the CC50 ([13]; RPMI-8226, read-out: LC50 (the source's name)) was > 100 µM and the GI50 [14] was 16 µM. The LC50 (concentration killing 50% of cells) [14] was 81.8 µM, the GI50 [15] was 16.3 µM and the LC50 [15] was 60.4 µM. The GI50 [16] was 29.8 µM, the CC50 [16, 53] was > 100 µM and the GI50 [17] was 17.5 µM. The CC50 [17, 53] was > 100 µM, the GI50 [18] was 5.44 µM and the CC50 [18, 53] was 59.7 µM. For the same molecule, the GI50 [19] was 21.3 µM, the CC50 [19, 53] was > 100 µM and the GI50 [20] was 35.8 µM. The CC50 [20, 53] was > 100 µM, the GI50 [21] was 27 µM and the CC50 [21, 53] was > 100 µM. The GI50 [22] was 18 µM, the CC50 [22, 53] was 71.2 µM and the GI50 [23] was 22.5 µM. The CC50 [23, 53] was > 100 µM, the GI50 [24] was 19.1 µM and the CC50 [24, 53] was > 100 µM. The GI50 [25] was 30.2 µM, the CC50 [25, 53] was > 100 µM and the GI50 ([26]; UACC-62) was 13.8 µM. For the same molecule, the CC50 ([26]; UACC-62, read-out: LC50 (the source's name)) was 76.6 µM, the GI50 [27] was 23.6 µM and the CC50 [27, 53] was > 100 µM. The GI50 [28] was 32.8 µM, the CC50 [28, 53] was > 100 µM and the GI50 [29] was 20.5 µM. For the same molecule, the CC50 [29, 53] was > 100 µM, the GI50 ([30]; RXF 393) was 18.1 µM and the CC50 ([30]; RXF 393, read-out: LC50 (the source's name)) was > 100 µM. For the same molecule, the GI50 ([31]; UACC-257) was 16.6 µM, the CC50 ([31]; UACC-257, read-out: LC50 (the source's name)) was > 100 µM and the GI50 ([32]; HCT-15) was 22.6 µM. The CC50 ([32]; HCT-15, read-out: LC50 (the source's name)) was > 100 µM, the GI50 [33] was 30.9 µM and the CC50 [33, 53] was > 100 µM. The GI50 ([34]; COLO 205) was 22.6 µM, the CC50 ([34]; COLO 205, read-out: LC50 (the source's name)) was 90.9 µM and the GI50 [35] was 25.2 µM. The CC50 [35, 53] was > 100 µM, the GI50 ([36]; HCT-116) was 28.3 µM and the CC50 ([36]; HCT-116, read-out: LC50 (the source's name)) was > 100 µM. The GI50 [37] was 27.9 µM, the CC50 [37, 53] was > 100 µM and the GI50 ([38]; MOLT-4) was 25.7 µM. The CC50 ([38]; MOLT-4, read-out: LC50 (the source's name)) was > 100 µM, the GI50 [39] was 21.5 µM and the CC50 [39, 53] was > 100 µM. For the same molecule, the GI50 [40] was 21.5 µM, the CC50 [40, 53] was > 100 µM and the GI50 [41] was 29.4 µM. For the same molecule, the CC50 [41, 53] was > 100 µM, the GI50 ([42]; OVCAR-5) was 48.1 µM and the CC50 ([42]; OVCAR-5, read-out: LC50 (the source's name)) was > 100 µM. The GI50 ([43]; PC-3) was 22.7 µM, the CC50 ([43]; PC-3, read-out: LC50 (the source's name)) was > 100 µM and the GI50 [44] was 21.7 µM. The CC50 [44, 53] was > 100 µM, the GI50 [45] was 20.4 µM and the CC50 [45, 53] was 86.7 µM. For the same molecule, the GI50 [46] was 25.8 µM, the CC50 [46, 53] was > 100 µM and the GI50 [47] was 18.3 µM. The CC50 [47, 53] was > 100 µM, the GI50 ([48]; UO-31) was 27.3 µM and the CC50 ([48]; UO-31, read-out: LC50 (the source's name)) was > 100 µM. For the same molecule, the GI50 ([49]; SK-OV-3) was 44.9 µM, the CC50 ([49]; SK-OV-3, read-out: LC50 (the source's name)) was > 100 µM and the GI50 [50] was 21.7 µM. For the same molecule, the CC50 [50, 53] was 99.9 µM, the GI50 [51] was 34.7 µM and the CC50 [51, 53] was > 100 µM. The GI50 ([52]; OVCAR-3) was 20.5 µM and the CC50 ([52]; OVCAR-3, read-out: LC50 (the source's name)) was > 100 µM.
